Source: ChEMBL document CHEMBL1144620, “Synthesis and biodistribution of new radiolabeled high-affinity choline transporter inhibitors [11C]hemicholinium-3 and [18F]hemicholinium-3” (Bioorg Med Chem Lett, 2007)

Tests used:
Kidney [1] = assay: Biodistribution in kidney of 9L-glioma bearing rat at 1 to 3 mCi, iv after 5 mins; format: ADME, organism-based; details: in vivo
Method in brief: (§1)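 9L-glioma rats (200–300 g) given 1–3 mCi of [¹¹C]- or [¹⁸F]-labelled tracer iv by tail vein while consciously restrained. At 5 or 20 min they were decapitated under halothane anaesthesia. Tissues were excised and weighed, and decay-corrected radioactivity was counted by gamma counter. Values are %ID/g, averaged over three rats per time point.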

9L [2] = assay: Biodistribution in tumor of 9L-glioma bearing rat at 1 to 3 mCi, iv after 30 mins; format: ADME, organism-based; details: in vivo, 0.5 h
Method in brief: (§2)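 At 30 min they were decapitated under halothane anaesthesia. Tissues were excised, weighed and gamma-counted with decay correction. Values are %ID/g, averaged over three rats.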

Plasma [3] = assay: Biodistribution in plasma of 9L-glioma bearing rat at 1 to 3 mCi, iv after 30 mins; format: ADME, organism-based; details: in vivo, 0.5 h; method in brief: as §2
Solar plexus [4] = assay: Biodistribution in solar plexus of 9L-glioma bearing rat at 1 to 3 mCi, iv after 30 mins; format: ADME, organism-based; details: in vivo, 0.5 h; method in brief: as §2
[5] = Biodistribution in L-ventricle of 9L-glioma bearing rat at 1 to 3mCi, iv after 5 mins; format: ADME, organism-based, Heart left ventricle; details: in vivo; method in brief: as §1
Septum [6] = assay: Biodistribution in septum of 9L-glioma bearing rat at 1 to 3mCi, iv after 5 mins; format: ADME, organism-based; details: in vivo; method in brief: as §1
Blood [7] = assay: Biodistribution in blood of 9L-glioma bearing rat at 1 to 3 mCi, iv after 30 mins; format: ADME, organism-based; details: in vivo, 0.5 h
Method in brief: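 Blood was weighed and gamma-counted with decay correction, and results are expressed as %ID/g. Total blood activity assumed a blood mass of 7% of body mass. n = 3, mean.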

[8] = Biodistribution in urine of 9L-glioma bearing rat at 1 to 3 mCi, iv after 5 mins; format: ADME, organism-based; details: in vivo
Method in brief: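 In 9L-glioma rats injected iv (tail vein, conscious restraint) with 1–3 mCi of radiotracer, urine was drawn by syringe from the bladder at 5 or 20 min. Animals were killed by decapitation under halothane. Decay-corrected radioactivity was gamma-counted and expressed as percent of injected dose (%ID), averaged over three rats.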

Kidney [9] = assay: Biodistribution in kidney of 9L-glioma bearing rat at 1 to 3 mCi, iv after 30 mins; format: ADME, organism-based; details: in vivo, 0.5 h; method in brief: as §2
[10] = Biodistribution in R-Atrium of 9L-glioma bearing rat at 1 to 3 mCi, iv after 30 mins; format: ADME, organism-based, Right cardiac atrium; details: in vivo, 0.5 h; method in brief: as §2
[11] = Ratio of biodistribution in tumor to muscle of 9L-glioma bearing rat at 1 to 3 mCi, iv after 30 mins; format: ADME, organism-based; details: in vivo, 0.5 h
[12] = Ratio of biodistribution in tumor to blood of 9L-glioma bearing rat at 1 to 3 mCi, iv after 30 mins; format: ADME, organism-based; details: tumour, 0.5 h
Blood [13] = assay: Biodistribution in blood of 9L-glioma bearing rat at 1 to 3 mCi, iv after 5 mins; format: ADME, organism-based; details: in vivo; method in brief: as §1
Solar plexus [14] = assay: Biodistribution in solar plexus of 9L-glioma bearing rat at 1 to 3 mCi, iv after 5 mins; format: ADME, organism-based; details: in vivo; method in brief: as §1
[15] = Biodistribution in A-V-node of 9L-glioma bearing rat at 1 to 3 mCi, iv after 5 mins; format: ADME, organism-based; details: in vivo; method in brief: as §1
Brain [16] = assay: Biodistribution in brain of 9L-glioma bearing rat at 1 to 3 mCi, iv after 5 mins; format: ADME, organism-based; details: in vivo; method in brief: as §1
[17] = Biodistribution in urine of 9L-glioma bearing rat at 1 to 3 mCi, iv after 30 mins; format: ADME, organism-based; details: in vivo, 0.5 h
Method in brief: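 At 30 min, urine was drawn from the bladder by syringe after decapitation under halothane. Radioactivity was gamma-counted with decay correction and expressed as % of injected dose. Mean of three rats.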

Liver [18] = assay: Biodistribution in liver of 9L-glioma bearing rat at 1 to 3 mCi, iv after 30 mins; format: ADME, organism-based; details: in vivo, 0.5 h; method in brief: as §2
[19] = Biodistribution in skeletal muscle of 9L-glioma bearing rat at 1 to 3 mCi, iv after 5 mins; format: ADME, organism-based, Muscle tissue; details: in vivo; method in brief: as §1
[20] = Biodistribution in skeletal muscle of 9L-glioma bearing rat at 1 to 3 mCi, iv after 30 mins; format: ADME, organism-based, Muscle tissue; details: in vivo, 0.5 h; method in brief: as §2
Brain [21] = assay: Biodistribution in brain of 9L-glioma bearing rat at 1 to 3 mCi, iv after 30 mins; format: ADME, organism-based; details: in vivo, 0.5 h; method in brief: as §2
9L [22] = assay: Biodistribution in tumor of 9L-glioma bearing rat at 1 to 3 mCi, iv after 5 mins; format: ADME, organism-based; details: in vivo; method in brief: as §1
[23] = Biodistribution in L-ventricle of 9L-glioma bearing rat at 1 to 3 mCi, iv after 30 mins; format: ADME, organism-based, Heart left ventricle; details: in vivo, 0.5 h; method in brief: as §2
Septum [24] = assay: Biodistribution in septum of 9L-glioma bearing rat at 1 to 3 mCi, iv after 30 mins; format: ADME, organism-based; details: in vivo, 0.5 h; method in brief: as §2
[25] = Biodistribution in R-ventricle of 9L-glioma bearing rat at 1 to 3 mCi, iv after 5 mins; format: ADME, organism-based, Heart right ventricle; details: in vivo; method in brief: as §1
Lung [26] = assay: Biodistribution in lung of 9L-glioma bearing rat at 1 to 3 mCi, iv after 5 mins; format: ADME, organism-based; details: in vivo; method in brief: as §1
Liver [27] = assay: Biodistribution in liver of 9L-glioma bearing rat at 1 to 3 mCi, iv after 5 mins; format: ADME, organism-based; details: in vivo; method in brief: as §1
[28] = Biodistribution in A-V-node of 9L-glioma bearing rat at 1 to 3 mCi, iv after 30 mins; format: ADME, organism-based; details: in vivo, 0.5 h; method in brief: as §2
Lung [29] = assay: Biodistribution in lung of 9L-glioma bearing rat at 1 to 3 mCi, iv after 30 mins; format: ADME, organism-based; details: in vivo, 0.5 h; method in brief: as §2
[30] = Biodistribution in L-Atrium of 9L-glioma bearing rat at 1 to 3 mCi, iv after 5 mins; format: ADME, organism-based; details: in vivo; method in brief: as §1
Plasma [31] = assay: Biodistribution in plasma of 9L-glioma bearing rat at 1 to 3 mCi, iv after 5 mins; format: ADME, organism-based; details: in vivo; method in brief: as §1
[32] = Biodistribution in R-Atrium of 9L-glioma bearing rat at 1 to 3 mCi, iv after 5 mins; format: ADME, organism-based, Right cardiac atrium; details: in vivo; method in brief: as §1
[33] = Biodistribution in L-Atrium of 9L-glioma bearing rat at 1 to 3 mCi, iv after 30 mins; format: ADME, organism-based, Left cardiac atrium; details: in vivo, 0.5 h; method in brief: as §2
[34] = Biodistribution in R-ventricle of 9L-glioma bearing rat at 1 to 3 mCi, iv after 30 mins; format: ADME, organism-based, Heart right ventricle; details: in vivo, 0.5 h; method in brief: as §2

`C[N+]1(C)CCOC(O)(c2ccc(-c3ccc(C4(O)C[N+](C)(C[18F])CCO4)cc3)cc2)C1.O=S(=O)([O-])C(F)(F)F.[I-]` (centres undefined) showed a Drug uptake (Kidney [1]) of 8.676 % ID/g, a Drug uptake (9L [2]) of 0.359 % ID/g and a Drug uptake (Plasma [3]) of 1.272 % ID/g. It also gave a Drug uptake (Solar plexus [4]) of 1.009 % ID/g, a Drug uptake [5] of 0.438 % ID/g and a Drug uptake (Septum [6]) of 0.53 % ID/g. The Drug uptake (Blood [7]) was 0.378 % ID/g, the Drug uptake [8] was 10.2 % dose and the Drug uptake (Kidney [9]) was 5.935 % ID/g. The Drug uptake [10] was 0.999 % ID/g, the Ratio [11] was 3.024 and the Ratio [12] was 0.978. The Drug uptake (Blood [13]) was 1.467 % ID/g, the Drug uptake (Solar plexus [14]) was 1.186 % ID/g and the Drug uptake [15] was 5.607 % ID/g. It also gave a Drug uptake (Brain [16]) of 0.042 % ID/g, a Drug uptake [17] of 27.6 % dose and a Drug uptake (Liver [18]) of 1.536 % ID/g. The Drug uptake [19] was 0.194 % ID/g, the Drug uptake [20] was 0.123 % ID/g and the Drug uptake (Brain [21]) was 0.03 % ID/g. It also gave a Drug uptake (9L [22]) of 0.952 % ID/g, a Drug uptake [23] of 0.253 % ID/g and a Drug uptake (Septum [24]) of 0.262 % ID/g. It also gave a Drug uptake [25] of 0.734 % ID/g, a Drug uptake (Lung [26]) of 0.944 % ID/g and a Drug uptake (Liver [27]) of 1.228 % ID/g. For the same compound, the Drug uptake [28] was 0.6 % ID/g, the Drug uptake (Lung [29]) was 0.533 % ID/g and the Drug uptake [30] was 0.824 % ID/g. The Drug uptake (Plasma [31]) was 3.732 % ID/g, the Drug uptake [32] was 2.023 % ID/g and the Drug uptake [33] was 0.767 % ID/g. The Drug uptake [34] was 0.243 % ID/g.
